Counter-ions that a name gives are not always drawn.

The pKi is the Ki on a negative log10 scale, so that one unit is a factor of ten.

Test [1] deals with T1, Alpha-1A adrenergic receptor (Homo sapiens, UniProt P35348).
T1 sequence (P35348 whole entry): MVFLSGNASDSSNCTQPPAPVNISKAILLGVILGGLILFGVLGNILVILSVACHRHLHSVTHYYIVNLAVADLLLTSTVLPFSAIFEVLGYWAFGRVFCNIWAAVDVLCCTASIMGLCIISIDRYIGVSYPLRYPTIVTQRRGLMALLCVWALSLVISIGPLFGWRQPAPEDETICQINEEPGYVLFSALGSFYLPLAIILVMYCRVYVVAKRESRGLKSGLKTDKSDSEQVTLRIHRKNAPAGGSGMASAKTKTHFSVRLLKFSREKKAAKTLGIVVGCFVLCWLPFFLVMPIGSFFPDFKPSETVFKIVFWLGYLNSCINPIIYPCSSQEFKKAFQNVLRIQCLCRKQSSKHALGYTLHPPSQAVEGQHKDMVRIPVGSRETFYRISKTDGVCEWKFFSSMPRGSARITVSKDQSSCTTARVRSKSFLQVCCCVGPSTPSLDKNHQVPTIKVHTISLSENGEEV
Put plainly: The binding affinity was evaluated on cloned human Alpha-1A adrenergic receptor expressed in chinese hamster ovary(CHO) cells by using [3H]prazosin as radioligand. A digest of the protocol:
(§1)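 Membranes (30 μg protein) from CHO cells stably expressing each human α1 subtype, in 50 mM Tris-HCl pH 7.4. Incubated with 0.1–0.4 nM [3H]prazosin for 30 min at 25 °C, competitor 1 pM–10 μM. Nonspecific binding with 10 μM phentolamine. Ki by Cheng-Prusoff. 2–3 experiments in triplicate.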

In test [2] the target is T2, 5-hydroxytryptamine receptor 1A (Homo sapiens, UniProt P08908).
T2 sequence (P08908 whole entry): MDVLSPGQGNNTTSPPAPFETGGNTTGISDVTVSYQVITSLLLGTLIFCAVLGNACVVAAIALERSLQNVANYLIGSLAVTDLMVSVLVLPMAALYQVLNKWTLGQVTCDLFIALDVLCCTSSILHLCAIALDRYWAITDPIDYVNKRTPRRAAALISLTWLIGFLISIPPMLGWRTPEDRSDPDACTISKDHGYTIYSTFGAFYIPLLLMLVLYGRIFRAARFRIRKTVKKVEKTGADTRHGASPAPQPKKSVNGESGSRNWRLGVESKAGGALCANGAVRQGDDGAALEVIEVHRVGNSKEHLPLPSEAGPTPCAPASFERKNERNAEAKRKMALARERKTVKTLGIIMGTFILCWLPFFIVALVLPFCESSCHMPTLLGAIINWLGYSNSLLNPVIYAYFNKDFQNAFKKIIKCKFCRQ
In words: The binding affinity was evaluated on cloned human 5-hydroxytryptamine 1A receptor expressed in HeLa cells by using DPAT as radioligand. In outline: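 Membranes from HeLa cells stably expressing human 5-HT1A, in 50 mM Tris-HCl pH 7.4, 2.5 mM MgCl2, 10 μM pargyline. Nonspecific binding with 10 μM 5-HT. Filtration. Ki by Cheng-Prusoff. 2–3 experiments in triplicate.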

Test [3] addresses T3, Alpha-1D adrenergic receptor (Homo sapiens, UniProt P25100).
T3 sequence (P25100 whole entry): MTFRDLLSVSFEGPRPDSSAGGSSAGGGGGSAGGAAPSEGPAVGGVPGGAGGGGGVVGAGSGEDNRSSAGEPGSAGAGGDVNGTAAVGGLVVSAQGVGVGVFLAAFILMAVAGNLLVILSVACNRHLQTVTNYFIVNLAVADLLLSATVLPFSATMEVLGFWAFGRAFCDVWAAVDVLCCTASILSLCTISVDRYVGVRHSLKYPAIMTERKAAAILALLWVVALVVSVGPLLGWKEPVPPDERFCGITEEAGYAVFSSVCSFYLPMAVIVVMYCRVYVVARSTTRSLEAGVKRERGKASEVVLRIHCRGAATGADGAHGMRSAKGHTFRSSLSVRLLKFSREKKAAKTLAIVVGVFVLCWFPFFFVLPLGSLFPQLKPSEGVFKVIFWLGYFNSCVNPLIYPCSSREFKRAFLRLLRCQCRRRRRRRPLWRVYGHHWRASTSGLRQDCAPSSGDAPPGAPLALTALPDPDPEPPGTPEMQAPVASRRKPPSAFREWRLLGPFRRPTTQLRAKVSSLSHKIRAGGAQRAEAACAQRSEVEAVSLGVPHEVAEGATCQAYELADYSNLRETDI
Put plainly: The binding affinity was evaluated on cloned human Alpha-1D adrenergic receptor expressed in chinese hamster ovary(CHO) cells by using [3H]-prazosin as radioligand. A digest of the protocol:
as §1

For test [4], the target named is T4, Alpha-1B adrenergic receptor (Homo sapiens, UniProt P35368).
T4 sequence (P35368 whole entry): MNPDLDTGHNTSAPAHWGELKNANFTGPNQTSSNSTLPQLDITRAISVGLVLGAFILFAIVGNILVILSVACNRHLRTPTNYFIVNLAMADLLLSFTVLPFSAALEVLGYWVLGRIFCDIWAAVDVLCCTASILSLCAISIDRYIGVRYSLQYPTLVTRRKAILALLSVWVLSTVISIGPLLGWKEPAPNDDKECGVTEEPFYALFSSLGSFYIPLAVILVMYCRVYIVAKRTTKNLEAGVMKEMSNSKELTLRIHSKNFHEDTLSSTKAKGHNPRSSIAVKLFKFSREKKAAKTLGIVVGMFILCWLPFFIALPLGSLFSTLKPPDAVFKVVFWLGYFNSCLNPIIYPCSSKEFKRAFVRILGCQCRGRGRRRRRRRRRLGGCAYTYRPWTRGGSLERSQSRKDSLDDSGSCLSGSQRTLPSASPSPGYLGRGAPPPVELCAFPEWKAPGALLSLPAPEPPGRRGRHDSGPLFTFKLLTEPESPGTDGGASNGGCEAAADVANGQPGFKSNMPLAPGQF
In words: The binding affinity was evaluated on cloned human Alpha-1B adrenergic receptor expressed in chinese hamster ovary(CHO) cells by using [3H]prazosin as radioligand. A digest of the protocol:
as §1

In test [5] the target is 5-hydroxytryptamine receptor 2A (Rattus norvegicus, UniProt P14842). Put plainly: The binding affinity was evaluated on 5-hydroxytryptamine 2A receptor expressed in rat cortex by using [3H]ketanserin as radioligand. In outline:
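Rat cerebral cortex membranes in Tris-HCl pH 7.4 with 10 μM pargyline and 0.1% ascorbic acid. Incubated 20 min at 37 °C with 0.7–1.3 nM [3H]ketanserin. Nonspecific binding with 2 μM ketanserin. Filtration and scintillation counting. Ki by Cheng-Prusoff. 2–3 experiments in triplicate.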

For test [6], the target named is T1, Alpha-1A adrenergic receptor. Put plainly: The binding affinity was evaluated on cloned human alpha-1A adrenergic receptor expressed in chinese hamster ovary(CHO) cells by using [3H]prazosin as radioligand. In outline:
as §1

Test [7] addresses T5, Alpha-2A adrenergic receptor [16-465]/Alpha-2B adrenergic receptor/Alpha-2C adrenergic receptor (Rattus norvegicus, UniProt P19328+P22086+P22909).
T5 construct: 16-465
T5 sequence (P22909 whole entry): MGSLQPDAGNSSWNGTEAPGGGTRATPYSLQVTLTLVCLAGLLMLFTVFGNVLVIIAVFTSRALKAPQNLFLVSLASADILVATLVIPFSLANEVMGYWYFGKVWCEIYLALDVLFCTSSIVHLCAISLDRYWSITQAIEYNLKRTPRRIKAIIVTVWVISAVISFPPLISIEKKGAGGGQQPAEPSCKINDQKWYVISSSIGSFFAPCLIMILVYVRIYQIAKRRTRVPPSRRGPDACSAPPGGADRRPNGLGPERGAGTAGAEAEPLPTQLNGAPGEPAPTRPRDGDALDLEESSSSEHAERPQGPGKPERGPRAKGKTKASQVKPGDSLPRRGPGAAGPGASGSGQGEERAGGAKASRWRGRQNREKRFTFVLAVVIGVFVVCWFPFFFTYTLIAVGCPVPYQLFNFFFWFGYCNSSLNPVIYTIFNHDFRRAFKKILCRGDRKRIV
T5 sequence (P22086 whole entry): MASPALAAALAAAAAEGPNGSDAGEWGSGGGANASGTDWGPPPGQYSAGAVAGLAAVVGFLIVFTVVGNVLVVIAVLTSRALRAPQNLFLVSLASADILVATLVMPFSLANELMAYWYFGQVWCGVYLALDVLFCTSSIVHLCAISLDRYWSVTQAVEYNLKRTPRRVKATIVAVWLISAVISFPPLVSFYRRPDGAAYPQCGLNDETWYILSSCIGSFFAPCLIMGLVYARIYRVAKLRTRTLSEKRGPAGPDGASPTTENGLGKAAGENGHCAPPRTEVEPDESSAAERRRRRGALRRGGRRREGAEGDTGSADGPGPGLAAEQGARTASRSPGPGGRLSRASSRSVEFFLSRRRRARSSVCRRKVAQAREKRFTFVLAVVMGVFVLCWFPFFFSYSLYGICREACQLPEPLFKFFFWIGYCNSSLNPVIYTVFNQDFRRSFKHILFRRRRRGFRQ
T5 sequence (P19328 whole entry): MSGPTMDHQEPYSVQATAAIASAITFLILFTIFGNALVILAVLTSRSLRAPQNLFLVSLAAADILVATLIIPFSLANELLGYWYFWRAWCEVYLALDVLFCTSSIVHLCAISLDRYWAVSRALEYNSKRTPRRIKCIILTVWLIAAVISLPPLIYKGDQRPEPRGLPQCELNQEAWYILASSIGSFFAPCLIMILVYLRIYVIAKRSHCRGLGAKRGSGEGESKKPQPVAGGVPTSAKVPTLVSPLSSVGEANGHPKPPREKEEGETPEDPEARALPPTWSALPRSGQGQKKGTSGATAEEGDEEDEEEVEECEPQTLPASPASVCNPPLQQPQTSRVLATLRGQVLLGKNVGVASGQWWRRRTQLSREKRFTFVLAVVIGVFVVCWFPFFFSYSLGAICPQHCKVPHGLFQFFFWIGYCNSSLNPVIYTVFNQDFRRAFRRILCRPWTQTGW
Put plainly: The binding affinity was evaluated on alpha-2 adrenergic receptor expressed in rat cortex by using [3H]rauwolscine as radioligand. In outline: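 Male Sprague-Dawley rat cerebral cortex membranes, washed in Tris-HCl pH 7.4 and held in buffer with 10 μM pargiline and 0.1% ascorbic acid. Incubated 30 min at 25 °C with 0.5-1.5 nM [3H]rauwolscine; nonspecific binding with 10 μM phentolamine. Filtration, scintillation counting. Ki from Cheng-Prusoff; 2-3 experiments in triplicate.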

A further test deals with D(2) dopamine receptor (Rattus norvegicus, UniProt P61169). In words: The binding affinity was evaluated on Dopamine receptor D2 expressed in rat striatum by using [3H]spiperone as radioligand. A digest of the protocol:
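Rat striatum membranes in Tris-HCl with 10 μM pargyline, 0.1% ascorbic acid, 120 mM NaCl, 5 mM KCl, 2 mM CaCl2, 1 mM MgCl2. Incubated 15 min at 37 °C with 0.2–0.6 nM [3H]spiperone. Nonspecific binding with 1 μM (+)-butaclamol. Ki by Cheng-Prusoff. 2–3 experiments in triplicate.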

For test [8], the target named is T4, Alpha-1B adrenergic receptor. Put plainly: The binding affinity was evaluated on cloned human alpha-1B adrenergic receptor expressed in chinese hamster ovary(CHO) cells by using [3H]prazosin as radioligand. A digest of the protocol:
as §1

The target of test [9] is T3, Alpha-1D adrenergic receptor. In words: The binding affinity was evaluated on cloned human alpha-1D adrenergic receptor expressed in chinese hamster ovary(CHO) cells by using [3H]prazosin as radioligand. A digest of the protocol: as §1
Test [10] has as its target T5, Alpha-2A adrenergic receptor [16-465]/Alpha-2B adrenergic receptor/Alpha-2C adrenergic receptor. Put plainly: The binding affinity was evaluated on Alpha-2 adrenergic receptor expressed in rat cortex by using [3H]rauwolscine as radioligand. In outline: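 Male Sprague-Dawley rat cerebral cortex membranes, washed in Tris-HCl pH 7.4 and resuspended with 10 μM pargyline and 0.1% ascorbic acid. Incubated 30 min at 25 °C with 0.5–1.5 nM [3H]rauwolscine. Nonspecific binding with 10 μM phentolamine. Filtration on PEI-treated filters. Ki by Cheng-Prusoff. 2–3 experiments in triplicate.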

Sequence of 5-hydroxytryptamine receptor 2A (P14842 whole entry): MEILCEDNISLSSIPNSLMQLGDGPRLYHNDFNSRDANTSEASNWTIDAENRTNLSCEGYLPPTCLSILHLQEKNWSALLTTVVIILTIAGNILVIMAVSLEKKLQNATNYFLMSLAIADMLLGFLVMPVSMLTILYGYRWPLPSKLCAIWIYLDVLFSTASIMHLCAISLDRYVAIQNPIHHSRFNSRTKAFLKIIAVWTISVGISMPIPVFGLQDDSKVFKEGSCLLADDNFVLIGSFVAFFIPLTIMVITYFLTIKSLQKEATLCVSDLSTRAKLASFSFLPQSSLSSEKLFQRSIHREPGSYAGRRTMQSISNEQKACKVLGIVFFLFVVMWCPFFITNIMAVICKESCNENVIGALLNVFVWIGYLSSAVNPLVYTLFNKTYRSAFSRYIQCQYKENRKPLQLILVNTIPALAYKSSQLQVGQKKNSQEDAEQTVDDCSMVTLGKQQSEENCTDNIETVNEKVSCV
Sequence of D(2) dopamine receptor (P61169 whole entry): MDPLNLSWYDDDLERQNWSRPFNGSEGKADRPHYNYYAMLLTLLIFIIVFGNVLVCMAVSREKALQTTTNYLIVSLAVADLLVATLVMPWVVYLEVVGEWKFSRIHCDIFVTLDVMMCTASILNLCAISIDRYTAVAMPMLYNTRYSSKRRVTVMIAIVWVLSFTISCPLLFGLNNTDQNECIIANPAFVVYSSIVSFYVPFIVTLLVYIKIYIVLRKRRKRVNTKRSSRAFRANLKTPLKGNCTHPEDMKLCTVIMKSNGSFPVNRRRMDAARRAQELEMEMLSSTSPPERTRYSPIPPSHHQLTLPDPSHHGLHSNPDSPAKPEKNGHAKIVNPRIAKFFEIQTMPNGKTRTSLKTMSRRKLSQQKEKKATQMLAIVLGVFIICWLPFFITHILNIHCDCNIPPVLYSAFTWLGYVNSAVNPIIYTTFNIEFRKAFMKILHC

Take `COc1cccc(OC)c1OCCNCC1=Cc2ccccc2OC1c1ccccc1` (stereo not given): the pKi came out at 7.14 in test [1], 8.08 in test [2], 6.95 in test [3] and 6.84 in [4].
With `COc1cccc(OC)c1OCCNCCOc1ccccc1OCc1ccccc1`, the pKi was 9.33 in [1], 7.93 in [2], 10.2 in [3] and 9.27 in test [4].
On to `COc1cccc(OC)c1OCCNCC1COc2ccccc2O1` (stereo not given) [WB-4101 hydrochloride], for which the negative logarithm of the Ki (pKi) in test [5] amounted to 6; in test [6], 9.37; in test [2], 8.68; in test [7], 7.83; at D(2) dopamine receptor it was 6.91.
In the case of `COc1cccc(OC)c1OCCNCC1Oc2ccccc2CC1c1ccccc1` (stereo not given), the negative logarithm of the Ki (pKi) is less than 6 in test [5]; 6.78 in [6]; 8.49 in test [1]; 6.84 in test [2]; 6.51 in test [8]; 7.28 in test [3]. Further, the pKi on D(2) dopamine receptor is less than 6; in test [9] it was 6.86; in [4], 6.58; in test [10], less than 6.
Consider `COc1cccc(OC)c1OCCNCC1C(=O)c2ccccc2SC1c1ccccc1` (stereo not given), for which the pKi in test [6] is 7.42; in test [2], 7.36; in [9], 6.37; in test [4] it was less than 6.
For the molecule `COc1cccc(OC)c1OCCNCC1C(=O)c2ccccc2OC1c1ccccc1` (stereo not given), the pKi in test [5] is 6.2; in test [6], 9.22; in [2], 6.73; in test [8], 6.84; in test [7] it was less than 6; on D(2) dopamine receptor, less than 6. For the same molecule, the pKi in test [9] turned out to be 7.93.
For the molecule `COc1cccc(OC)c1OCCNCC1C(=O)c2ccccc2CC1c1ccccc1` (stereo not given), the pKi in [5] is 6.63; in [6], 8.06; in test [2], 6.83; in test [8], 6.11; in [7] it was 6.45; at D(2) dopamine receptor it was less than 6. In test [9], this molecule registered a pKi of 6.88.
On to `CCCN(CCC)C1CCc2cccc(O)c2C1` (stereo not given), for which the pKi is less than 6 in test [5], less than 6 in test [8], 6.08 in test [7] and less than 6 on D(2) dopamine receptor.

The values are drawn from BindingDB's records for doi:10.1021/jm9910324 (University of Camerino, 1999).
